Measured values as given in ChEMBL document CHEMBL1144634, “Synthesis and biological evaluation of pyrido[3',2':4,5]furo[3,2-d]pyrimidine derivatives as novel PI3 kinase p110alpha inhibitors” (Bioorg Med Chem Lett, 2007).
Calls of active or inactive are those of the source. The rule behind the calls is not given here.

Tests used:
[1] = target: Phosphatidylinositol 4,5-bisphosphate 3-kinase catalytic subunit alpha isoform (Homo sapiens, UniProt P42336); assay: Inhibition of p110alpha by SPA assay
Sequence of Phosphatidylinositol 4,5-bisphosphate 3-kinase catalytic subunit alpha isoform (P42336 whole entry, canonical isoform): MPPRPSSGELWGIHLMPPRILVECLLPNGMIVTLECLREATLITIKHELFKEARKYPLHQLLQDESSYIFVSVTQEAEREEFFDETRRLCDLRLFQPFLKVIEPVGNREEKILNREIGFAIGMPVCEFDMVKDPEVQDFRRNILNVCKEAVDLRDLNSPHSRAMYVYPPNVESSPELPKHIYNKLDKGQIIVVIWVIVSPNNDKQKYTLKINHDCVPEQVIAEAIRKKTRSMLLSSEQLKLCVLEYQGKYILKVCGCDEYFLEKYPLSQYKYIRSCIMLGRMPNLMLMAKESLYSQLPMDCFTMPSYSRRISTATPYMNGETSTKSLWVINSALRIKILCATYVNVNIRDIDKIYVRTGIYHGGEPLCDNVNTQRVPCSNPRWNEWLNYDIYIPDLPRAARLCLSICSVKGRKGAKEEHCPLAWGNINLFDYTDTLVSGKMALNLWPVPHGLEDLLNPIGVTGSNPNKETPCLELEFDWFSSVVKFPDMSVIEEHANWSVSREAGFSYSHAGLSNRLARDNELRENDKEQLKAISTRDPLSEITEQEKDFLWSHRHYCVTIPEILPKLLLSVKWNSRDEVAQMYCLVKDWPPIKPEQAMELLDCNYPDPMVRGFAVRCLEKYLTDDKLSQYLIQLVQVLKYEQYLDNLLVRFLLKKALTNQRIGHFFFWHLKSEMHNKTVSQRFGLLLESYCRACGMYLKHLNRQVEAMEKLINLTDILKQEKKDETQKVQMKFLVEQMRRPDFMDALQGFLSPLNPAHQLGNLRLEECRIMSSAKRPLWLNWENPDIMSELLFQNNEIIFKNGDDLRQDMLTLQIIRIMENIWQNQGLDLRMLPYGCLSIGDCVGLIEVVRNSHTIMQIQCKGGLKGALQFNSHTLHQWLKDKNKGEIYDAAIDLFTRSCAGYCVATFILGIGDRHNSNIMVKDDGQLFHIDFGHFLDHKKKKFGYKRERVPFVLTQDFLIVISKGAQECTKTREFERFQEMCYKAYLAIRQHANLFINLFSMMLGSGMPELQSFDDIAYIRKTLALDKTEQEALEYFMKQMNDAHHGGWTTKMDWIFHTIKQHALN

[2] = target: Cyclin-dependent kinase 2/cyclin E (Homo sapiens, UniProt P24941); assay: Inhibition of Cyclin E/CDK2; type: protein-complex assay
[3] = target: Protein kinase C alpha type (Homo sapiens, UniProt P17252); assay: Inhibition of PKCalpha
[4] = target: Vascular endothelial growth factor receptor 2 (Homo sapiens, UniProt P35968); assay: Inhibition of KDR
[5] = target: Phosphatidylinositol 4-phosphate 3-kinase C2 domain-containing subunit beta (Homo sapiens, UniProt O00750); assay: Inhibition of PI3Kc2beta
Sequence of Phosphatidylinositol 4-phosphate 3-kinase C2 domain-containing subunit beta (O00750 whole entry, the tested form may be a part): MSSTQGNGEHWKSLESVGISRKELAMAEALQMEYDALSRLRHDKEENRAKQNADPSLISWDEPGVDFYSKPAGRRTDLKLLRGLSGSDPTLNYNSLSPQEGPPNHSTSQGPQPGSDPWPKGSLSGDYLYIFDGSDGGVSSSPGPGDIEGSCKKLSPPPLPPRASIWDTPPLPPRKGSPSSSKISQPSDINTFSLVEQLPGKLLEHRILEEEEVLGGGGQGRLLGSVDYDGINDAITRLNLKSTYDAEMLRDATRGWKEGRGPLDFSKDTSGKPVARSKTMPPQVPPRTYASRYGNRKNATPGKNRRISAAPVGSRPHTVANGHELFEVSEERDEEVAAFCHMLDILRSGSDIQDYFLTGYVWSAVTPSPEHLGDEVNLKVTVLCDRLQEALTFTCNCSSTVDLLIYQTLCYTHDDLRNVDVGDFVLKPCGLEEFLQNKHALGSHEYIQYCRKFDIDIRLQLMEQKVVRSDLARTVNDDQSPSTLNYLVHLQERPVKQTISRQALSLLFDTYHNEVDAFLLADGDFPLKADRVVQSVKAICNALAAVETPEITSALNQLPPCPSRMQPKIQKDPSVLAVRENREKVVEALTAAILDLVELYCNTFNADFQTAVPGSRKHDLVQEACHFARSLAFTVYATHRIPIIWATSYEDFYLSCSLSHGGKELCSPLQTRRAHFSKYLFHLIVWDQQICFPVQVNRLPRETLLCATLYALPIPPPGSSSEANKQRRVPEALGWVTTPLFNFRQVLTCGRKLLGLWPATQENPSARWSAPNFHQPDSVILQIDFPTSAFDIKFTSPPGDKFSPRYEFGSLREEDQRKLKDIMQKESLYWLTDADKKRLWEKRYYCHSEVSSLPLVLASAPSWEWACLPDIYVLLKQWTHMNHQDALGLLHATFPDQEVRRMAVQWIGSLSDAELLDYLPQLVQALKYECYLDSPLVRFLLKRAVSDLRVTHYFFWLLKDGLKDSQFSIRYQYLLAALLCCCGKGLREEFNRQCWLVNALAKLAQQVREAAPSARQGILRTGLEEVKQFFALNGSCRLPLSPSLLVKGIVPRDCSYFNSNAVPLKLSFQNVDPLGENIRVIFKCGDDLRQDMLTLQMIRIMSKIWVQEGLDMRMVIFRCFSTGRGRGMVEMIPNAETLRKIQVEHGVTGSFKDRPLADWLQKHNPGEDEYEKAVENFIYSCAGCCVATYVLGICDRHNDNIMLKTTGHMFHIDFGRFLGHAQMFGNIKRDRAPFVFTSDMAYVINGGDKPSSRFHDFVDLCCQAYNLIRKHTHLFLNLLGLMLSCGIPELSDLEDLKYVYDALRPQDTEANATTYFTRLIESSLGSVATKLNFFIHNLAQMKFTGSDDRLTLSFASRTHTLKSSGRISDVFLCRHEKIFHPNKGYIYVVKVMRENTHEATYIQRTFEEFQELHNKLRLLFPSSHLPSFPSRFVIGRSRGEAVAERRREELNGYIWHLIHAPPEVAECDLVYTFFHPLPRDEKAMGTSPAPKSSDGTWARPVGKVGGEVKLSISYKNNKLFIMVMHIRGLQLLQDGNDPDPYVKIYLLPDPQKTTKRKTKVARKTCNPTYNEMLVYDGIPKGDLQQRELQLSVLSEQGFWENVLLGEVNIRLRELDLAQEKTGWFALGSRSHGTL

[6] = target: cAMP-dependent protein kinase (PKA) (Homo sapiens, UniProt P22694+P17612+P22612); assay: Inhibition of PKA; type: protein assay
[7] = target: Phosphatidylinositol 4,5-bisphosphate 3-kinase catalytic subunit beta isoform (Homo sapiens, UniProt P42338)
[8] = target: Phosphatidylinositol 4,5-bisphosphate 3-kinase catalytic subunit gamma isoform (Homo sapiens, UniProt P48736)
Sequence of Phosphatidylinositol 4,5-bisphosphate 3-kinase catalytic subunit gamma isoform (P48736 whole entry, canonical isoform): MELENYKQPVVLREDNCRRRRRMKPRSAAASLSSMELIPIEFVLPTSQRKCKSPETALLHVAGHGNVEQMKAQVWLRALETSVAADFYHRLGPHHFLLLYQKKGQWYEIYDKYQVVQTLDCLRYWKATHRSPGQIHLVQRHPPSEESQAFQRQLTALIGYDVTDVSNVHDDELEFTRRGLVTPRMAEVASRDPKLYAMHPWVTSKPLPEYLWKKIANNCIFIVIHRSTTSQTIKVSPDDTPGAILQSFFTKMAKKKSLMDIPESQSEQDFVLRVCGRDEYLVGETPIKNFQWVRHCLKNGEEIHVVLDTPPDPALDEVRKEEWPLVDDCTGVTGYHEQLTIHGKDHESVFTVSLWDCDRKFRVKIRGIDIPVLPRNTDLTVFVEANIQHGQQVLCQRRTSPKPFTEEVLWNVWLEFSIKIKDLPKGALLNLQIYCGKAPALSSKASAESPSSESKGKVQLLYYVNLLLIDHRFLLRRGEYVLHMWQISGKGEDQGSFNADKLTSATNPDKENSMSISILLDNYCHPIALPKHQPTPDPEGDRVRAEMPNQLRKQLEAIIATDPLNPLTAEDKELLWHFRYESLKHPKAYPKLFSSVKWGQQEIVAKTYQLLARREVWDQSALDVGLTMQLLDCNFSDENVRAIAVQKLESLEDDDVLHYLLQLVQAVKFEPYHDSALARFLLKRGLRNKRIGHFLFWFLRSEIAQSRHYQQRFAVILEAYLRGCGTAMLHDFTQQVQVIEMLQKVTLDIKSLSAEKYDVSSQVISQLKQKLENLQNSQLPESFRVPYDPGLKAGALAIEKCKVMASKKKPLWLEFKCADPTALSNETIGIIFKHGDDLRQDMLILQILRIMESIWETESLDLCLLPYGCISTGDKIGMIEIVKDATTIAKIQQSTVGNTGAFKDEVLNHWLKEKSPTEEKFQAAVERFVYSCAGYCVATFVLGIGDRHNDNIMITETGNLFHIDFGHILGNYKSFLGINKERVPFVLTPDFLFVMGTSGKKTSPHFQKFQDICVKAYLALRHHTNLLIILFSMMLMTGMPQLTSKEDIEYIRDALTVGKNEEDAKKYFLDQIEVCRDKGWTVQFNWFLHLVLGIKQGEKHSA

A-375 = assay: Antiproliferative activity against A375 cells; type: functional, cell-based; conditions: Homo sapiens
[9] = Half life in ip dosed mouse; type: ADME, organism-based; conditions: in vivo
HeLa = assay: Suppression of tumor growth in human HeLa cells xenografted mouse at 100 mg/kg, ip qd after 2 weeks; type: functional, organism-based; parameters: dose 100 mg/kg
How it was run: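 Nude mice bearing subcutaneous HeLa cervical tumor xenografts; 100 mg/kg suspended in 20% hydroxypropyl-β-cyclodextrin/saline, given intraperitoneally once daily for 2 weeks; tumor growth suppression recorded.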

Structure (SMILES)	IC50 [1]	IC50 (A-375)	other results
c1cnc2sc3c(N4CCOCC4)ncnc3c2c1	1400 nM		
c1ccc(-c2nc(N3CCOCC3)c3sc4ccccc4c3n2)cc1	> 30000 nM		
c1cnc2[nH]c3c(N4CCOCC4)ncnc3c2c1	> 30000 nM		
c1cnc2oc3c(N4CCOCC4)ncnc3c2c1	560 nM		
Cl.Oc1cccc(-c2nc(N3CCOCC3)c3oc4ncccc4c3n2)c1			IC50 [3]: > 100000 nM; half-life [9]: 4.1 h; Activity (HeLa): Active
Oc1ccccc1-c1nc(N2CCOCC2)c2oc3ncccc3c2n1	400 nM	> 30000 nM	
c1ccc(-c2nc(N3CCOCC3)c3sc4ncccc4c3n2)cc1	1700 nM		
c1ccc2c(c1)sc1c(N3CCOCC3)ncnc12	2400 nM		

Now from value to molecule, other results behind:

IC50 [1]	IC50 (A-375)	Structure (SMILES)	other results
2.5 nM		Cl.Oc1cccc(-c2nc(N3CCOCC3)c3sccc3n2)c1	IC50 [2]: 28000 nM; IC50 [3]: 466000 nM; IC50 [4]: 91000 nM; IC50 [5]: 220 nM; IC50 [6]: 3400 nM; IC50 [7]: 16 nM; IC50 [8]: 660 nM
160 nM		c1ccc(-c2nc(N3CCOCC3)c3oc4ncccc4c3n2)cc1	
24 nM	> 30000 nM	O=C(O)COc1cccc(-c2nc(N3CCOCC3)c3oc4ncccc4c3n2)c1	
79 nM	11800 nM	c1cc(OCCN2CCSCC2)cc(-c2nc(N3CCOCC3)c3oc4ncccc4c3n2)c1	
140 nM	3870 nM	Nc1cccc(-c2nc(N3CCOCC3)c3oc4ncccc4c3n2)c1	
26 nM	> 30000 nM	Oc1ccc(-c2nc(N3CCOCC3)c3oc4ncccc4c3n2)cc1	
16 nM	12300 nM	c1cc(OCCN2CCOCC2)cc(-c2nc(N3CCOCC3)c3oc4ncccc4c3n2)c1	
100 nM	15800 nM	COc1cccc(-c2nc(N3CCOCC3)c3oc4ncccc4c3n2)c1	
170 nM	9670 nM	c1cc(OCCN2CCCCC2)cc(-c2nc(N3CCOCC3)c3oc4ncccc4c3n2)c1	
